Marks after values point to notes of the source that are not given here.
Key:
[1] = Study 2 Part 1: adverse events after single doses via MDDPI; format: in vivo, human
Summary of the method: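 Study 2 Part 1 was a three-period single ascending dose design in healthy men and women, with four randomized treatment sequences. At each visit, test compound (2,400, 4,000, 4,800 µg) or placebo was inhaled via a reservoir multi-dose dry-powder inhaler, with the dose rising each visit. AEs and investigator-judged relation to study drug were recorded, reported as number (%) of the safety population.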

[2] = Safety assessments in both studies; format: in vivo, human
Summary of the method: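 Healthy non- or ex-smoking volunteers aged 18–55 (Study 1 men only; Study 2 men and women), randomized, double-blind, placebo-controlled, single centre. AEs were recorded with the investigator-judged relation to study drug. Haematology and blood chemistry were taken at baseline and end of dosing. Blood pressure, ECG and 24 h Holter were taken at regular intervals, and FEV1 was checked for post-dose bronchospasm.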

[3] = Study 1 Part 1: adverse events after single doses via SDDPI; format: in vivo, human
Summary of the method: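 Study 1 Part 1 used a crossover design in healthy men aged 18–55. Single inhaled doses of test compound (20–2,000 µg) or matching placebo were given via a capsule-based single-dose dry-powder inhaler. Investigators recorded each AE and its relation to study medication. Counts are number (%) of the safety population, defined as randomized subjects receiving at least one dose.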

[4] = Study 2 Part 2: repeat ascending dose; format: in vivo, human; conditions: MDDPI; for Racc / CL/F / AUC(0-t): geometric mean (% CV); for AUC(0-t) / Tmax: human, plasma, inhaled; for Tmax: median (range)
Summary of the method: (§1)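 Blood was collected in lithium heparin, chilled on ice, and centrifuged at 2,000 ×g for 15 min at ~4°C. Plasma was stabilised with 1 M citric acid (100 µL per 1 mL plasma) and stored at ≤−65°C. After solid-phase extraction, samples were assayed by validated LC-MS/MS with heated electrospray and a deuterated internal standard (LLOQ 10 pg/mL). PK parameters were derived non-compartmentally.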

[5] = Study 2 Part 1: single ascending dose PK via MDDPI; format: in vivo; conditions: human, plasma, inhaled
Summary of the method: as §1

[6] = rats and ferrets, intratracheal administration at doses compatible with those used in humans; cited from earlier work
[7] = Study 1 Part 1: single ascending dose PK via SDDPI; format: in vivo; conditions: human, plasma, inhaled
Summary of the method: as §1

[8] = test system: human bronchial epithelial cells; conditions: alone and in combination with low-dose corticosteroids; cited from earlier work
[9] = following both single and multiple doses

CS(=O)(=O)Nc1ccc(C(=O)O[C@@H](Cc2c(Cl)c[n+]([O-])cc2Cl)c2ccc(OC(F)F)c(OCC3CC3)c2)cc1OCC1CC1 [CHF6001]
AE considered related to study medication ([1]; single dose 2,400 µg, N=9): 1 (11.1) Number (%) of subjects | AE leading to death ([1]; single dose 2,400 µg, N=9): 0 Number (%) of subjects | AE leading to withdrawal ([1]; single dose 2,400 µg, N=9): 1 (11.1) Number (%) of subjects | At least one AE ([1]; single dose 2,400 µg, N=9): 3 (33.3) Number (%) of subjects | At least one SAE ([1]; single dose 2,400 µg, N=9): 0 Number (%) of subjects | Severe AE ([1]; single dose 2,400 µg, N=9): 1 (11.1) Number (%) of subjects | AE considered related to study medication ([1]; single dose 4,000 µg, N=8): 1 (12.5) Number (%) of subjects | AE leading to death ([1]; single dose 4,000 µg, N=8): 0 Number (%) of subjects | AE leading to withdrawal ([1]; single dose 4,000 µg, N=8): 0 Number (%) of subjects | At least one AE ([1]; single dose 4,000 µg, N=8): 1 (12.5) Number (%) of subjects | At least one SAE ([1]; single dose 4,000 µg, N=8): 0 Number (%) of subjects | Severe AE ([1]; single dose 4,000 µg, N=8): 0 Number (%) of subjects | AE considered related to study medication ([1]; single dose 4,800 µg, N=8): 0 Number (%) of subjects | AE leading to death ([1]; single dose 4,800 µg, N=8): 0 Number (%) of subjects | AE leading to withdrawal ([1]; single dose 4,800 µg, N=8): 0 Number (%) of subjects | At least one AE ([1]; single dose 4,800 µg, N=8): 1 (12.5) Number (%) of subjects | At least one SAE ([1]; single dose 4,800 µg, N=8): 0 Number (%) of subjects | Severe AE ([1]; single dose 4,800 µg, N=8): 0 Number (%) of subjects | mean laboratory values ([2]; both studies): within normal ranges | post-dose decreases in FEV1 (bronchospasm) ([2]; both studies, single and multiple doses): no clinically significant post-dose decreases | mean ECG values [2, 9]: within the normal range | mean systolic and diastolic blood pressure [2, 9]: within the normal range | nausea events ([2]; following single doses in both studies): no nausea events | relationship between dose and occurrence of AEs or serious adverse events ([2]; single or multiple dosing): no relationship | AE considered related to study medication ([3]; single dose 20 µg, N=8): 0 Number (%) of subjects | AE leading to death ([3]; single dose 20 µg, N=8): 0 Number (%) of subjects | AE leading to withdrawal ([3]; single dose 20 µg, N=8): 0 Number (%) of subjects | At least one AE ([3]; single dose 20 µg, N=8): 1 (12.5) Number (%) of subjects | At least one SAE ([3]; single dose 20 µg, N=8): 0 Number (%) of subjects | Severe AE ([3]; single dose 20 µg, N=8): 0 Number (%) of subjects | AE considered related to study medication ([3]; single dose 100 µg, N=8): 0 Number (%) of subjects | AE leading to death ([3]; single dose 100 µg, N=8): 0 Number (%) of subjects | AE leading to withdrawal ([3]; single dose 100 µg, N=8): 0 Number (%) of subjects | At least one AE ([3]; single dose 100 µg, N=8): 0 Number (%) of subjects | At least one SAE ([3]; single dose 100 µg, N=8): 0 Number (%) of subjects | Severe AE ([3]; single dose 100 µg, N=8): 0 Number (%) of subjects | AE considered related to study medication ([3]; single dose 200 µg, N=8): 0 Number (%) of subjects | AE leading to death ([3]; single dose 200 µg, N=8): 0 Number (%) of subjects | AE leading to withdrawal ([3]; single dose 200 µg, N=8): 1 (12.5) Number (%) of subjects | At least one AE ([3]; single dose 200 µg, N=8): 3 (37.5) Number (%) of subjects | At least one SAE ([3]; single dose 200 µg, N=8): 0 Number (%) of subjects | Severe AE ([3]; single dose 200 µg, N=8): 0 Number (%) of subjects | AE considered related to study medication ([3]; single dose 400 µg, N=7): 0 Number (%) of subjects | AE leading to death ([3]; single dose 400 µg, N=7): 0 Number (%) of subjects | AE leading to withdrawal ([3]; single dose 400 µg, N=7): 0 Number (%) of subjects | At least one AE ([3]; single dose 400 µg, N=7): 2 (28.6) Number (%) of subjects | At least one SAE ([3]; single dose 400 µg, N=7): 0 Number (%) of subjects | Severe AE ([3]; single dose 400 µg, N=7): 0 Number (%) of subjects | AE considered related to study medication ([3]; single dose 800 µg, N=7): 0 Number (%) of subjects | AE leading to death ([3]; single dose 800 µg, N=7): 0 Number (%) of subjects | AE leading to withdrawal ([3]; single dose 800 µg, N=7): 0 Number (%) of subjects | At least one AE ([3]; single dose 800 µg, N=7): 3 (42.9) Number (%) of subjects | At least one SAE ([3]; single dose 800 µg, N=7): 0 Number (%) of subjects | Severe AE ([3]; single dose 800 µg, N=7): 0 Number (%) of subjects | AE considered related to study medication ([3]; single dose 1,600 µg, N=7): 0 Number (%) of subjects | AE leading to death ([3]; single dose 1,600 µg, N=7): 0 Number (%) of subjects | AE leading to withdrawal ([3]; single dose 1,600 µg, N=7): 0 Number (%) of subjects | At least one AE ([3]; single dose 1,600 µg, N=7): 2 (28.6) Number (%) of subjects | At least one SAE ([3]; single dose 1,600 µg, N=7): 0 Number (%) of subjects | Severe AE ([3]; single dose 1,600 µg, N=7): 0 Number (%) of subjects | AE considered related to study medication ([3]; single dose 2,000 µg, N=6): 0 Number (%) of subjects | AE leading to death ([3]; single dose 2,000 µg, N=6): 0 Number (%) of subjects | AE leading to withdrawal ([3]; single dose 2,000 µg, N=6): 0 Number (%) of subjects | At least one AE ([3]; single dose 2,000 µg, N=6): 0 Number (%) of subjects | At least one SAE ([3]; single dose 2,000 µg, N=6): 0 Number (%) of subjects | Severe AE ([3]; single dose 2,000 µg, N=6): 0 Number (%) of subjects | Racc ([4]; 1,200 µg BID, Day 14, N=9): 6.66 (38.4) | CL/F ([4]; 1,200 µg BID, Day 14, n=8): 588 (50.7) ^a mL/min | CL/F ([4]; 2,000 µg BID, Day 14, N=9): 652 (39.0) mL/min | Racc ([4]; 2,000 µg BID, Day 14, N=9): 6.28 (19.5) | CL/F ([4]; 2,400 µg BID, Day 14, n=8): 646 (37.0) ^a mL/min | Racc ([4]; 2,400 µg BID, Day 14, n=8): 5.47 (36.6) ^a | AUC(0-t) ([4]; 1200 µg, AUC0–12 h, 1,200 µg BID, Day 14, N=9): 34 ng·h/mL | Tmax ([4]; 1200 µg, tmax, 1,200 µg BID, Day 14, N=9): 1.6 h | AUC(0-t) ([4]; 2000 µg, AUC0–12 h, 2,000 µg BID, Day 14, N=9): 51.1 ng·h/mL | Tmax ([4]; 2000 µg, tmax, 2,000 µg BID, Day 14, N=9): 1.5 h | AUC(0-t) ([4]; 2400 µg, AUC0–12 h, 2,400 µg BID, Day 14, n=8): 61.9 ng·h/mL | Tmax ([4]; 2400 µg, tmax, 2,400 µg BID, Day 14, n=8): 2.3 h | Tmax [5]: 3 h | AUC(0-t) ([5]; 2400 µg): 35.2 ng·h/mL | Cmax ([5]; 2400 µg): 1.23 ng/mL | Tmax ([5]; 2400 µg): 3 h | half-life ([5]; 2400 µg): 49.1 h | AUC(0-t) ([5]; 4000 µg): 75.8 ng·h/mL | Cmax ([5]; 4000 µg): 2.55 ng/mL | Tmax ([5]; 4000 µg): 3 h | half-life ([5]; 4000 µg): 44 h | AUC(0-t) ([5]; 4800 µg): 77.4 ng·h/mL | Cmax ([5]; 4800 µg): 2.72 ng/mL | Tmax ([5]; 4800 µg): 3 h | half-life ([5]; 4800 µg): 40 h | emesis or nausea [6]: no evidence of emesis or nausea | half-life [7]: 30 to 45 h | AUC(0-t) ([7]; 20 ug): 0.0316 ng·h/mL | Cmax ([7]; 20 ug): 0.0189 ng/mL | half-life ([7]; 20 ug): 5.6 h | AUC(0-t) ([7]; 100 ug): 1.48 ng·h/mL | Cmax ([7]; 100 ug): 0.0638 ng/mL | half-life ([7]; 100 ug): 28.2 h | AUC(0-t) ([7]; 200 ug): 2.78 ng·h/mL | Cmax ([7]; 200 ug): 0.14 ng/mL | half-life ([7]; 200 ug): 30.1 h | AUC(0-t) ([7]; 400 ug): 5.38 ng·h/mL | Cmax ([7]; 400 ug): 0.195 ng/mL | half-life ([7]; 400 ug): 45.3 h | AUC(0-t) ([7]; 800 ug): 10.6 ng·h/mL | Cmax ([7]; 800 ug): 0.432 ng/mL | half-life ([7]; 800 ug): 26.3 h | AUC(0-t) ([7]; 1600 µg): 18 ng·h/mL | Cmax ([7]; 1600 µg): 0.73 ng/mL | half-life ([7]; 1600 µg): 27.4 h | AUC(0-t) ([7]; 2000 µg): 25.6 ng·h/mL | Cmax ([7]; 2000 µg): 0.983 ng/mL | half-life ([7]; 2000 µg): 37.3 h | cytokine levels after rhinovirus challenge [8]: reduced the levels of a range of cytokines in a concentration-dependent manner
